Assay results: publication PMC7729281 (Biochemistry, 2020)
“And” between values parts separate entries of the source, which are not always exact repeats. Equal values may be shown once. Read-outs that look alike come from different tables or passages of the source.

What was measured:
human platelets [1] = assay: Ex vivo platelet incubation and lipidomics; type: cell-based; conditions: human platelets + DHA, with inhibitor; data not shown
h15-LOX-1 [2] = biological target: T1, h15-LOX-1 (Homo sapiens, UniProt P16050); assay: Product analysis of h15-LOX-1 reactions; type: biochemical
T1 sequence (P16050 1-662): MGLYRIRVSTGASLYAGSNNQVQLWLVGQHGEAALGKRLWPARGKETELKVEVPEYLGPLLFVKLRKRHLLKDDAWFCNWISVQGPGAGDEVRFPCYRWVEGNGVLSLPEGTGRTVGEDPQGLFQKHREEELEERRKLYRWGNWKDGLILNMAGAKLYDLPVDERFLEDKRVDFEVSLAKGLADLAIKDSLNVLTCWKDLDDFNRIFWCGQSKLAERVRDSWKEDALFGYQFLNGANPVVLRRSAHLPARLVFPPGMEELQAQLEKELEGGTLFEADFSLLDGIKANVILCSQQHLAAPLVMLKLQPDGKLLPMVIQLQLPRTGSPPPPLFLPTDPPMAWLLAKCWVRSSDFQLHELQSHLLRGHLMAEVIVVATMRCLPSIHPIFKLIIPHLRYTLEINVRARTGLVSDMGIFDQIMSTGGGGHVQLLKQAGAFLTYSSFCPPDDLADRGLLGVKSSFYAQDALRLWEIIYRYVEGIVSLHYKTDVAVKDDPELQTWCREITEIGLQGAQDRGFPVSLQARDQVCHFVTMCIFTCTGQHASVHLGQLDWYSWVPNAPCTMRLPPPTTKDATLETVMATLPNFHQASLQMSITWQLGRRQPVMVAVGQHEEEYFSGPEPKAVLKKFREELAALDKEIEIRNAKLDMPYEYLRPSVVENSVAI
In short: (§1)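 h15-LOX-1 (0.125 μM, pH 7.5) or h12-LOX (0.300 μM, pH 8.0) was reacted in 25 mM HEPES at room temperature under ambient O2. Substrates were 10 μM DHA for 1 min (monitored at 234 nm) or 1 μM 14S-HpDHA for 20 min (h15-LOX-1) or 1 h (h12-LOX) (monitored at 270 nm). Reactions were quenched with acetic acid, spiked with d5-maresin-1, extracted into DCM and background-subtracted against a no-enzyme control. Split samples were run with or without trimethyl phosphite reduction. Products were identified by C18 LC-MS/MS (qTOF), N = 3.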

h15-LOX-1 [3] = biological target: T1, h15-LOX-1; conditions: h15-LOX-1 with AA, obtained previously ref 22; cited from earlier work
human platelets [4] = assay: Collagen-stimulated platelet aggregation; type: cell-based; conditions: 10 min incubation, collagen 0.25 μg/mL
In short: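 Washed human platelets were isolated by serial centrifugation and resuspended in Tyrode's buffer at 3 × 10^8/mL. They were preincubated with test compound (1–10 μM) for 10 min at 37 °C, then stimulated with 0.25 μg/mL collagen while stirring at 1100 rpm. Maximum aggregation was read as the light-transmittance change, mean ± SEM of 3–5 independent experiments. Comparison versus vehicle used one-way ANOVA with Dunnett's test.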

h12-LOX [5] = biological target: T2, h12-LOX (Homo sapiens, UniProt P18054); assay: Product analysis of h12-LOX reactions; type: biochemical
T2 sequence (P18054 1-663): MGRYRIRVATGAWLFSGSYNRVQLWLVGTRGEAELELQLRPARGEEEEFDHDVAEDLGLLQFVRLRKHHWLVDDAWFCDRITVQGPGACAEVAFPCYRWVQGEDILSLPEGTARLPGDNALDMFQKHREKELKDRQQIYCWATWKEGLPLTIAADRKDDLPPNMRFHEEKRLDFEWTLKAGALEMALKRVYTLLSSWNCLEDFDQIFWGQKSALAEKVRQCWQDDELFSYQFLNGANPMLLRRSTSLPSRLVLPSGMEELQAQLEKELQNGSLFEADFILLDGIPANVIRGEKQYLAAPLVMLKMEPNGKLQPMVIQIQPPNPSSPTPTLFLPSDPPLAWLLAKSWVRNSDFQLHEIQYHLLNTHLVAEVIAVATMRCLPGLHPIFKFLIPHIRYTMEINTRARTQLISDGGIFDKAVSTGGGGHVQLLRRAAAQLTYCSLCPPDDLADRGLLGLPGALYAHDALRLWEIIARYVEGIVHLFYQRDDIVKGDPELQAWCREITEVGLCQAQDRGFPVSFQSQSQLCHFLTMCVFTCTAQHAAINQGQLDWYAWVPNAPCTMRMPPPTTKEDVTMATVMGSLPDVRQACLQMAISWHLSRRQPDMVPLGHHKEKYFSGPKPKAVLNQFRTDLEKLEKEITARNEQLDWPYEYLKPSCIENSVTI
In short: as §1

h12-LOX [6] = biological target: T2, h12-LOX; assay: Steady-state kinetics of h12-LOX
h15-LOX-1 [7] = biological target: T1, h15-LOX-1; assay: Steady-state kinetics of h15-LOX-1; conditions: for fold difference of kcat/KM: h15-LOX-1, kcat/KM of enzyme with DHA set to 1 (Table 5)
M2-polarized macrophages = M2-polarized macrophages challenged by inhibitor ref 44; cited from earlier work
h12-LOX [8] = biological target: T2, h12-LOX; assay: Allosteric modulation of 14S-HpDHA epoxidation by h12-LOX; type: biochemical; conditions: 1 μM 14S-HpDHA
In short: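 Recombinant human h15-LOX-1 (0.125 μM, 25 mM HEPES pH 7.5, 20 min) or h12-LOX (0.3 μM, pH 8.0, 1 h) reacted at room temperature with 1 μM 14S-HpDHA while oxylipin modulator was titrated (1–100 μM), or with 14S-HpDHA varied alone (1–50 μM). Products were reduced and analysed by LC-MS. Dehydration (epoxide) versus oxygenation product percentages were calculated, N = 3.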

[9] = substrate: CC/C=C\C/C=C\C/C=C\C/C=C\C/C=C\C/C=C\CCC(=O)O; assay: purified protein, by the assay type
[10] = substrate: CCCCC/C=C\C/C=C\C/C=C\C/C=C\CCCC(=O)O; assay: purified protein, by the assay type; conditions: other: h12-LOX + substrate, 25 mM HEPES pH 8.0, RT
[11] = h12-LOX + substrate, 25 mM HEPES pH 8.0, RT
[12] = h15-LOX-1 + substrate, 25 mM HEPES pH 7.5, RT
[13] = other: h15-LOX-1 + substrate, 25 mM HEPES pH 7.5, RT
[14] = other: h12-LOX + substrate, 25 mM HEPES pH 8.0, RT

COc1cccc(CNc2ccc(S(=O)(=O)Nc3nc4ccccc4s3)cc2)c1O [ML355]
reduction of 14S-HDHA and 11S-HDHA production (human platelets [1]): approximately 70%

CCCCC/C=C\C/C=C\C/C=C\C/C=C\CCCC(=O)O [AA, arachidonic acid]
product profile: ω-9 oxylipin 12S-HETE / 12S-HpETE (h15-LOX-1 [2]; h15-LOX-1 + AA): 10%
Km (h15-LOX-1 [3]): 2.7 ± 0.3 µM
kcat (h15-LOX-1 [3]): 5.3 ± 0.4 s⁻¹

CCCCC/C=C\C[C@H](O)/C=C/C=C\CCCCCCC(=O)O [12S-HETrE, 12S-hydroxy-8Z,10E,14Z-eicosatrienoic acid, reference compound]
concentration required to completely inhibit platelet aggregation (human platelets [4]): 5 to 10 µM

CC/C=C\C/C=C\C[C@H](O)/C=C/C=C\C=C\[C@@H](O)C/C=C\CCC(=O)O [7S,14S-EZE-diHDHA, 7S,14S-dihydroxy-4Z,8E,10Z,12E,16Z,19Z-docosahexaenoic acid]
concentration required to completely inhibit platelet aggregation (human platelets [4]): 5 to 10 µM

CC/C=C\C/C=C\C[C@H](O)\C=C/C=C/C=C/[C@H](O)C/C=C\CCC(=O)O [MaR-1, 7R,14S-dihydroxy-4Z,8E,10E,12Z,16Z,19Z-docosahexaenoic acid, reference compound]
concentration required to completely inhibit platelet aggregation (human platelets [4]): 5 to 10 µM

CC/C=C\C/C=C\C/C=C\C/C=C\C/C=C\C/C=C\CCC(=O)O [DHA, docosahexaenoic acid]
product profile: 11S-HpDHA (ω-12) (h15-LOX-1 [2]; h15-LOX-1 + 10 μM DHA, 1 min): 12% and 12 ± 1%
product profile: 14S-HpDHA (ω-9) (h15-LOX-1 [2]; h15-LOX-1 + 10 μM DHA, 1 min): 40 ± 1%
product profile: 17S-HpDHA (ω-6) (h15-LOX-1 [2]; h15-LOX-1 + 10 μM DHA, 1 min): 46% and 46 ± 1%
product profile: 11S-HpDHA (ω-12) (h12-LOX [5]; h12-LOX + 10 μM DHA, 1 min): 19% and 19 ± 3%
product profile: 14S-HpDHA (ω-9) (h12-LOX [5]; h12-LOX + 10 μM DHA, 1 min): 81% and 81 ± 3%
product profile: 17S-HpDHA (ω-6) (h12-LOX [5]; h12-LOX + 10 μM DHA, 1 min): <1.0%
14S-HpDHA product selectivity of h12-LOX greater than that of h15-LOX-1 (h12-LOX [5]; substrate DHA): 2 fold
14S-HpDHA biosynthetic flux (h12-LOX [6]; h12-LOX + DHA, B.F. = kcat/KM * % product): 11
fold difference of kcat/KM (h12-LOX [6]; h12-LOX, kcat/KM of enzyme with DHA set to 1 (Table 5)): 1.0
kcat/KM of h12-LOX greater than that of h15-LOX-1 (h12-LOX [6]; substrate DHA): 39 fold
fold difference of 14S-HpDHA biosynthetic flux (h15-LOX-1 [7]; h15-LOX-1 + DHA): 1.0
14S-HpDHA biosynthetic flux (h15-LOX-1 [7]; h15-LOX-1 + DHA, B.F. = kcat/KM * % product): 0.14
fold difference of kcat/KM (h15-LOX-1 [7]): 1.0

O=C(Nc1ccc(F)cc1Cl)c1n[nH]c(Cl)c1Cl [BLX-3887]
decrease of 14S-HDHA production (M2-polarized macrophages): 45%
decrease of maresin production (M2-polarized macrophages): 70%

CC/C=C\C/C=C\C[C@H](O)/C=C/C=C\C/C=C\CCCCCC(=O)O [14S-HDPAω-3, 14S-hydroxy-7Z,10Z,12E,16Z,19Z-docosapentaenoic acid]
epoxidation product at end of titration (h12-LOX [8]; titration with modulator, 72.0% at start): 5.0%

CCCCC/C=C\C[C@H](O)/C=C/C=C\C/C=C\CCCC(=O)O [12S-HETE, 12S-hydroxy-5Z,8Z,10E,14Z-eicosatetraenoic acid, reference compound]
allosteric effect on epoxidation (h12-LOX [8]; titration of modulator): no allosteric effect

CC/C=C\C/C=C\C[C@H](O)/C=C/C=C\C/C=C\C/C=C\CCC(=O)O [14S-HDHA, 14S-hydroxy-4Z,7Z,10Z,12E,16Z,19Z-docosahexaenoic acid]
Km (h12-LOX [6]; [11]): 210 ± 70 µM
kcat (h12-LOX [6]; [11]): 0.17 ± 0.03 s⁻¹
Km (h15-LOX-1 [7]; [12]): 18 ± 4 µM
kcat (h15-LOX-1 [7]; [12]): 0.57 ± 0.01 s⁻¹
fold difference of kcat/KM (h15-LOX-1 [7]): −13

B1: h15-LOX-1 (Homo sapiens) (protein)
chain: MGLYRIRVSTGASLYAGSNNQVQLWLVGQHGEAALGKRLWPARGKETELKVEVPEYLGPLLFVKLRKRHLLKDDAWFCNWISVQGPGAGDEVRFPCYRWVEGNGVLSLPEGTGRTVGEDPQGLFQKHREEELEERRKLYRWGNWKDGLILNMAGAKLYDLPVDERFLEDKRVDFEVSLAKGLADLAIKDSLNVLTCWKDLDDFNRIFWCGQSKLAERVRDSWKEDALFGYQFLNGANPVVLRRSAHLPARLVFPPGMEELQAQLEKELEGGTLFEADFSLLDGIKANVILCSQQHLAAPLVMLKLQPDGKLLPMVIQLQLPRTGSPPPPLFLPTDPPMAWLLAKCWVRSSDFQLHELQSHLLRGHLMAEVIVVATMRCLPSIHPIFKLIIPHLRYTLEINVRARTGLVSDMGIFDQIMSTGGGGHVQLLKQAGAFLTYSSFCPPDDLADRGLLGVKSSFYAQDALRLWEIIYRYVEGIVSLHYKTDVAVKDDPELQTWCREITEIGLQGAQDRGFPVSLQARDQVCHFVTMCIFTCTGQHASVHLGQLDWYSWVPNAPCTMRLPPPTTKDATLETVMATLPNFHQASLQMSITWQLGRRQPVMVAVGQHEEEYFSGPEPKAVLKKFREELAALDKEIEIRNAKLDMPYEYLRPSVVENSVAI
Km [9, 13]: 6.7 ± 3 µM
kcat [9, 13]: 2.4 ± 0.6 s⁻¹
kcat/Km [9, 13]: 360000 ± 100000 M⁻¹ s⁻¹

B2: h12-LOX (Homo sapiens) (protein)
chain: MGRYRIRVATGAWLFSGSYNRVQLWLVGTRGEAELELQLRPARGEEEEFDHDVAEDLGLLQFVRLRKHHWLVDDAWFCDRITVQGPGACAEVAFPCYRWVQGEDILSLPEGTARLPGDNALDMFQKHREKELKDRQQIYCWATWKEGLPLTIAADRKDDLPPNMRFHEEKRLDFEWTLKAGALEMALKRVYTLLSSWNCLEDFDQIFWGQKSALAEKVRQCWQDDELFSYQFLNGANPMLLRRSTSLPSRLVLPSGMEELQAQLEKELQNGSLFEADFILLDGIPANVIRGEKQYLAAPLVMLKMEPNGKLQPMVIQIQPPNPSSPTPTLFLPSDPPLAWLLAKSWVRNSDFQLHEIQYHLLNTHLVAEVIAVATMRCLPGLHPIFKFLIPHIRYTMEINTRARTQLISDGGIFDKAVSTGGGGHVQLLRRAAAQLTYCSLCPPDDLADRGLLGLPGALYAHDALRLWEIIARYVEGIVHLFYQRDDIVKGDPELQAWCREITEVGLCQAQDRGFPVSFQSQSQLCHFLTMCVFTCTAQHAAINQGQLDWYAWVPNAPCTMRMPPPTTKEDVTMATVMGSLPDVRQACLQMAISWHLSRRQPDMVPLGHHKEKYFSGPKPKAVLNQFRTDLEKLEKEITARNEQLDWPYEYLKPSCIENSVTI
Km [9, 14]: 0.90 ± 0.06 µM
kcat [9, 14]: 13 ± 0.2 s⁻¹
kcat/Km [9, 14]: 1.4e+07 ± 800000 M⁻¹ s⁻¹
Km [10]: 0.95 ± 0.1 µM
kcat [10]: 18 ± 0.8 s⁻¹
kcat/Km [10]: 1.9e+07 ± 2e+06 M⁻¹ s⁻¹
